Key:
NHIK3025 [1] = assay: Evaluated in vitro for phototoxic effect on human cell line NHIK 3025, assay performed using threefold dilution and result reported by one dilution step.; assay type: functional
Tetrahymena thermophila [2] = assay: Evaluated in vitro for phototoxic effect on ciliate Tetrahymena thermophila cells; assay type: functional
NHIK3025 [3] = assay: Evaluated for DNA. photo-cross-linking in cell line NHIK 3025 cross-linking affinity measured by alkaline elution technique.; assay type: functional, Homo sapiens
In short: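 NHIK 3025 cells (~10^6) labelled 16 h with [3H]thymidine (1 µCi/mL). Psoralen in PBS at 1–90 µg/mL, 10-min equilibration, then irradiation 0.8 J/cm2 at ~365 nm. Cells trypsinized and lysed on 2-µm filter (0.2% Sarcosyl, 2 M NaCl, 40 mM EDTA, pH 10), then eluted at pH 12.2. Relative efficiency vs 8-MOP is read from concentrations giving similar elution retardation.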

Nucleic Acid = assay: Evaluated for photo-cross-linking of DNA; assay type: functional
In short: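 Sonicated calf thymus DNA (200 µg) plus psoralen 0.1–100 µg/mL in 10 mM Tris-HCl, 1 mM EDTA, pH 7.0. Irradiated 30 min (~365 nm, 24 kJ/m2), heated 100 °C 5 min, ice-cooled. Double- vs single-stranded DNA resolved on hydroxylapatite with 50–500 mM phosphate gradient. The concentration giving 50% cross-linked DNA is expressed relative to 8-MOP.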

Mus musculus = assay: Evaluated in vivo for its photosensitization activity, against increase in skin thickness relative to that of 8-MOP.; assay type: functional; parameters: unit: % of 8-MOP
In short: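 Female hairless Hr/Hr mice, 4–6 weeks, 5–28 per group. Compound given ip at 0.6, 6 or 60 mg/kg (reported at 6 mg/kg). UVA from four TL20W/09 tubes after 5 min–2 h, 4 J cm-1 as printed. Skin-fold thickness measured by caliper 24 h post-irradiation, expressed relative to 8-MOP (=100%).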

Tetrahymena thermophila [4] = assay: Evaluated for DNA photo-cross-linking in Tetrahymena thermophila and relative cross-linking affinity measured by the alkaline elution technique.; assay type: functional
In short: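 Tetrahymena thermophila ~2×10^5 cells prelabelled with [3H]thymidine; phototreated with psoralen in 10 mM Tris-HCl pH 7.4 at ~365 nm. Interstrand cross-links are measured by alkaline elution: cells lysed on 2-µm filter (0.2% Sarcosyl, 2 M NaCl, 40 mM EDTA, pH 10), eluted at pH 12.2. Efficiency relative to 8-MOP is taken from concentrations giving similar elution retardation.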

CN1CC[N+](C)(CCCOc2c3occc3cc3ccc(=O)oc23)CC1.[Br-]
Phototoxic effect (NHIK3025 [1]): 10
Phototoxic effect (Tetrahymena thermophila [2]): 10
DNA crosslinking (NHIK3025 [3]): 7
Photo-cross-linking of DNA (Nucleic Acid): 2.5
Photosensitization (Mus musculus): 463
DNA photo-crosslinking (Tetrahymena thermophila [4]): 2

O=c1ccc2cc3ccoc3c(OCCO)c2o1
Photo-cross-linking of DNA (Nucleic Acid): 1

C[N+](C)(C)CCCOc1c2occc2cc2ccc(=O)oc12.[Br-]
Phototoxic effect (NHIK3025 [1]): 15
Phototoxic effect (Tetrahymena thermophila [2]): 3
DNA crosslinking (NHIK3025 [3]): 3
Photo-cross-linking of DNA (Nucleic Acid): 1.1
Photosensitization (Mus musculus): 477
DNA photo-crosslinking (Tetrahymena thermophila [4]): 5

COc1c2occc2c(COCCC[N+](C)(C)C)c2ccc(=O)oc12.[Br-]
Phototoxic effect (NHIK3025 [1]): 3
Phototoxic effect (Tetrahymena thermophila [2]): <0.3
DNA crosslinking (NHIK3025 [3]): 1
Photo-cross-linking of DNA (Nucleic Acid): 0.1
DNA photo-crosslinking (Tetrahymena thermophila [4]): 4

COCc1c2ccoc2c(OC)c2oc(=O)ccc12
Photo-cross-linking of DNA (Nucleic Acid): 0.04

CC[N+](CC)(CC)Cc1c2ccoc2c(OC)c2oc(=O)ccc12.[Cl-]
Phototoxic effect (NHIK3025 [1]): 3
Phototoxic effect (Tetrahymena thermophila [2]): 5
DNA crosslinking (NHIK3025 [3]): 8
Photo-cross-linking of DNA (Nucleic Acid): 0.05
Photosensitization (Mus musculus): 133
DNA photo-crosslinking (Tetrahymena thermophila [4]): 14

COc1c2occc2c(CN(C)CCO)c2ccc(=O)oc12.Cl
Phototoxic effect (NHIK3025 [1]): 2
Phototoxic effect (Tetrahymena thermophila [2]): 3
DNA crosslinking (NHIK3025 [3]): 15
Photo-cross-linking of DNA (Nucleic Acid): 0.5
Photosensitization (Mus musculus): 306

COc1c2occc2c(CN2CCN(C)CC2)c2ccc(=O)oc12.Cl
Phototoxic effect (NHIK3025 [1]): 5
Phototoxic effect (Tetrahymena thermophila [2]): 10
DNA crosslinking (NHIK3025 [3]): 9
Photo-cross-linking of DNA (Nucleic Acid): 0.2
Photosensitization (Mus musculus): 325

Br.CCN(CC)CCCOc1c2occc2cc2ccc(=O)oc12
Phototoxic effect (NHIK3025 [1]): 100
Phototoxic effect (Tetrahymena thermophila [2]): 150
DNA crosslinking (NHIK3025 [3]): 190
Photo-cross-linking of DNA (Nucleic Acid): 1.8
Photosensitization (Mus musculus): 357
DNA photo-crosslinking (Tetrahymena thermophila [4]): 170

COc1c2occc2c(CN2CCOCC2)c2ccc(=O)oc12.Cl
Phototoxic effect (NHIK3025 [1]): 0.3
Phototoxic effect (Tetrahymena thermophila [2]): 0.3
DNA crosslinking (NHIK3025 [3]): <1
Photo-cross-linking of DNA (Nucleic Acid): 0.1
Photosensitization (Mus musculus): 154
DNA photo-crosslinking (Tetrahymena thermophila [4]): 6

COc1c2occc2c(CN2CCCCC2)c2ccc(=O)oc12.Cl
Phototoxic effect (NHIK3025 [1]): 3
DNA crosslinking (NHIK3025 [3]): 19
Photo-cross-linking of DNA (Nucleic Acid): 0.3
Photosensitization (Mus musculus): 238
DNA photo-crosslinking (Tetrahymena thermophila [4]): 8

COc1c2occc2c(CO)c2ccc(=O)oc12
Photo-cross-linking of DNA (Nucleic Acid): 0.07

COc1c2occc2c(COCCCO)c2ccc(=O)oc12
Photo-cross-linking of DNA (Nucleic Acid): < 0.07

COc1c2occc2cc2ccc(=O)oc12 [METHOXSALEN]
Phototoxic effect (NHIK3025 [1]): 100
Phototoxic effect (Tetrahymena thermophila [2]): 100
DNA crosslinking (NHIK3025 [3]): 100
Photo-cross-linking of DNA (Nucleic Acid): 1
Photosensitization (Mus musculus): 100
DNA photo-crosslinking (Tetrahymena thermophila [4]): 100

COc1c2occc2c(C[N+](C)(C)C)c2ccc(=O)oc12.[Cl-]
Phototoxic effect (NHIK3025 [1]): 1
Phototoxic effect (Tetrahymena thermophila [2]): 0.3
DNA crosslinking (NHIK3025 [3]): 3
Photo-cross-linking of DNA (Nucleic Acid): 0.1
Photosensitization (Mus musculus): 140
DNA photo-crosslinking (Tetrahymena thermophila [4]): 2

COc1c2occc2c(CN(CCO)CCO)c2ccc(=O)oc12.Cl
Phototoxic effect (NHIK3025 [1]): 3
Phototoxic effect (Tetrahymena thermophila [2]): 0.3
DNA crosslinking (NHIK3025 [3]): 1
Photo-cross-linking of DNA (Nucleic Acid): 0.2
Photosensitization (Mus musculus): 339
DNA photo-crosslinking (Tetrahymena thermophila [4]): 3

COc1c2occc2c(CN(C)C)c2ccc(=O)oc12.Cl
Phototoxic effect (NHIK3025 [1]): 7
Phototoxic effect (Tetrahymena thermophila [2]): 15
DNA crosslinking (NHIK3025 [3]): 24
Photo-cross-linking of DNA (Nucleic Acid): 0.6
Photosensitization (Mus musculus): 194
DNA photo-crosslinking (Tetrahymena thermophila [4]): 14

COc1c2occc2c(CN)c2ccc(=O)oc12.Cl
Phototoxic effect (NHIK3025 [1]): 1
Phototoxic effect (Tetrahymena thermophila [2]): 5
DNA crosslinking (NHIK3025 [3]): 8
Photo-cross-linking of DNA (Nucleic Acid): 2.1
Photosensitization (Mus musculus): 172
DNA photo-crosslinking (Tetrahymena thermophila [4]): 3

COc1c2occc2c(CN(C(C)C)C(C)C)c2ccc(=O)oc12.Cl
Phototoxic effect (NHIK3025 [1]): 2
Phototoxic effect (Tetrahymena thermophila [2]): 10
DNA crosslinking (NHIK3025 [3]): 12
Photo-cross-linking of DNA (Nucleic Acid): 0.15
Photosensitization (Mus musculus): 87

— ChEMBL document CHEMBL1122909, “Psoralenamines. 3. Synthesis, pharmacological behavior, and DNA binding of 5-(aminomethyl)-8-methoxy-, 5-[[(3-aminopropyl)oxy]methyl]-, and 8-[(3-aminopropyl)oxy]psoralen derivatives” (1985)
